According to ChEMBL document CHEMBL1145952, “Hybrid-designed inhibitors of p38 MAP kinase utilizing N-arylpyridazinones” (J Med Chem, 2003):

Tests used:
[1] = molecular target: Mitogen-activated protein kinase 9 (Homo sapiens) (UniProt P45984); experiment: Inhibition of recombinant human flag-tagged JNK2-beta-2 at 1000 nM; format: functional
Outline: (§1)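 Kinase assay with recombinant human FLAG-tagged JNK2β fusion protein phosphorylating GST-ATF2. Phosphorylated GST-ATF2 detected by HTRF.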

[2] = molecular target: Mitogen-activated protein kinase 11 (Mus musculus) (UniProt Q9WUI1); experiment: Displacement of [gamma-33P]-ATP from recombinant murine Mitogen-activated protein kinase p38 beta at 100 nM
[3] = molecular target: Mitogen-activated protein kinase 14 (Mus musculus) (UniProt P47811); experiment: Inhibition of [gamma-33P]-ATP binding to recombinant murine p38 alpha at 100 nM
[4] = molecular target: T1, MAP kinase p38 (Homo sapiens, UniProt O15264+Q15759+Q16539+P53778); experiment: Inhibition of Tumor necrosis factor alpha release from LPS-induced THP-1 cells by ELISA; format: functional, cell-based
Outline: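 Human THP-1 monocytic cells stimulated with LPS. Human TNFα in the cell supernatant measured by ELISA.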

[5] = molecular target: Mitogen-activated protein kinase 9 (Homo sapiens) (UniProt P45984); experiment: Inhibition of recombinant human flag-tagged JNK2-beta-2 at 10000 nM; format: functional; outline: as §1
[6] = molecular target: Mitogen-activated protein kinase 11 (Mus musculus) (UniProt Q9WUI1); experiment: Displacement of [gamma-33P]-ATP from recombinant murine Mitogen-activated protein kinase p38 beta at 5000 nM
[7] = molecular target: Mitogen-activated protein kinase 14 (Mus musculus, UniProt P47811); experiment: Tested in vitro for filter plate binding versus gamma-[33P]ATP in active recombinant murine FLAG-P38 alpha fusion protein (GST-Activating transcription factor-2).
[8] = molecular target: T1, MAP kinase p38; experiment: Inhibition of LPS-induced p38-related Tumor necrosis factor alpha release by THP-1 cells at 4000 nM; format: functional, cell-based
[9] = molecular target: Mitogen-activated protein kinase 9 (Homo sapiens) (UniProt P45984); experiment: Inhibition of recombinant human flag-tagged JNK2-beta-2 at 5000 nM; format: functional; outline: as §1
[10] = molecular target: Mitogen-activated protein kinase 11 (Mus musculus, UniProt Q9WUI1); experiment: Displacement of [gamma-33P]-ATP binding from active recombinant murine FLAG-Mitogen-activated protein kinase p38 beta fusion protein (GST-ATF2)
Outline: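 Filter-plate binding assay of compound competing with [γ-33P]ATP on active recombinant murine FLAG-tagged p38 fusion protein, with GST-ATF2. IC50 values are the average of two or more separate assays. Repeat determinations differed by ±20% on average.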

[11] = (§2) Ex vivo inhibition of Mitogen activated protein kinase activated protein 1 hr after 3 mg/kg dose; format: functional; conditions: Mus musculus
Outline: (§3)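 BALB/c mice (n = 5 per compound) dosed ip at 3 mg/kg in DMSO/EtOH/PEG400/saline (10:10:60:20). Blood collected 1 h after dosing and murine MAPKAP activity measured ex vivo as % inhibition. Significance versus vehicle assessed at p < 0.05.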

[12] = species: Mus musculus; experiment: Tested ex vivo for MAPKAP inhibition, activity expressed as plasma concentration; format: functional, organism-based
Outline: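 Mice dosed ip at 3 mg/kg and plasma taken 1 h after dosing. Plasma compound level determined by bioassay: plasma was diluted in the p38 inhibition assay to find the dilution giving 50% inhibition (EC50). Concentration = free-compound p38 IC50 × 1/dilution factor.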

[13] = molecular target: T1, MAP kinase p38; experiment: Inhibition of LPS-induced p38-related Tumor necrosis factor alpha release in human whole blood; format: functional, tissue-based
[14] = molecular target: T1, MAP kinase p38; experiment: Inhibition of LPS-induced p38-related Tumor necrosis factor alpha release in human whole blood at 4000 nM; format: functional, tissue-based
[15] = system: Mus musculus; experiment: as §2; format: functional, organism-based; design: dose 3 mg/kg; outline: as §3
[16] = system: Mus musculus; experiment: Tested ex vivo for MAPKAP plasma concentration at 1 hr after dosing; format: functional, organism-based
Outline: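 BALB/c mice (n = 5) given 3 mg/kg ip in DMSO/EtOH/PEG400/saline (10:10:60:20); blood drawn 1 h post-dose. Plasma level determined by bioassay: serial plasma dilutions run in the p38 inhibition assay, and the compound's free p38 IC50 multiplied by 1/(plasma dilution giving 50% inhibition, EC50).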

Mitogen-activated protein kinase 9 (Homo sapiens), sequence (P45984 whole entry, looked up, the tested form may be a part): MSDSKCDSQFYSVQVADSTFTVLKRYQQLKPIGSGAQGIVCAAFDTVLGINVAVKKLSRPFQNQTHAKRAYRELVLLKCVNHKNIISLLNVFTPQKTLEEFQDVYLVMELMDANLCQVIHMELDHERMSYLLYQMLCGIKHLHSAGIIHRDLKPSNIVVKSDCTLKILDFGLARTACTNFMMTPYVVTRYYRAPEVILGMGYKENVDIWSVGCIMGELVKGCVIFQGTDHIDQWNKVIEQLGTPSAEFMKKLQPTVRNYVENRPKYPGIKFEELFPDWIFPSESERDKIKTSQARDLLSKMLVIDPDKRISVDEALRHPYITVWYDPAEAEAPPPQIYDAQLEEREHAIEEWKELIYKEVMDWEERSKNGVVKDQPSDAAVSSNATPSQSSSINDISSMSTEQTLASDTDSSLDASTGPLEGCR
Mitogen-activated protein kinase 14, sequence (P47811 whole entry, the tested form may be a part): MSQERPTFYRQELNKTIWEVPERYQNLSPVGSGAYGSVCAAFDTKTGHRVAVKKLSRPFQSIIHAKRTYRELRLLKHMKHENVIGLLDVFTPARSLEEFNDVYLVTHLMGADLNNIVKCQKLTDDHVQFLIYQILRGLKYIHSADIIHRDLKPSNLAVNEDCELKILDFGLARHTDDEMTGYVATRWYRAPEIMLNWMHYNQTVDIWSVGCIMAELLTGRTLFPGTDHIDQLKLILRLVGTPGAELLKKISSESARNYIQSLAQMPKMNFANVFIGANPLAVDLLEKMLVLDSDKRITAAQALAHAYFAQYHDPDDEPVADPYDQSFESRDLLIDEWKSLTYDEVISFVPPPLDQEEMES
Mitogen-activated protein kinase 11 (Mus musculus), sequence (Q9WUI1 whole entry, the tested form may be a part): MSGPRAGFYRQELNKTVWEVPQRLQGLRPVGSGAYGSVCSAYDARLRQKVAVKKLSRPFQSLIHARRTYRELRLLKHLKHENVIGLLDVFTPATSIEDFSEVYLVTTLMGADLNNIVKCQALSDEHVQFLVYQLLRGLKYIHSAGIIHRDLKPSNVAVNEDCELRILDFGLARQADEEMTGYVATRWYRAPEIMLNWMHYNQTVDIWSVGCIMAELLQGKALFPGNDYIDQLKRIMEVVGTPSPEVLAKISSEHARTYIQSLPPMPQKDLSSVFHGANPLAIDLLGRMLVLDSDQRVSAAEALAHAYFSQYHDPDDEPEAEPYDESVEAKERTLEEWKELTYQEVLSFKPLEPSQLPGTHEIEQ
Mitogen-activated protein kinase 11, sequence (Q9WUI1 whole entry, the tested form may be a part): as above
Mitogen-activated protein kinase 14 (Mus musculus), sequence (P47811 whole entry): as the sequence (P47811 whole entry, the tested form may be a part) above

Row | inhibition [5] | IC50 [7] | inhibition [9] | IC50 [10] | SMILES | IC50 [4] | inhibition [8] | IC50 [13] | further results
1 |  |  |  |  | Cc1ccccc1N1N=C(c2c(-c3cccc(Cl)c3Cl)nc3ccccn23)CCC1=O | 170 nM |  |  | inhibition [1]: 0%; inhibition [2]: 33%; inhibition [3]: 36%
2 | 0% | 1000 nM |  |  | O=c1ccc(-c2c(-c3cccc(C(F)(F)F)c3)nc3ccccn23)nn1-c1c(Cl)cccc1Cl |  | 41% |  | inhibition [6]: 50%
3 |  | 344 nM |  |  | O=c1ccc(-c2c(-c3cccc(C(F)(F)F)c3)nc3ccccn23)nn1-c1ccccc1Cl |  | 48% |  | 
4 |  | 2000 nM | 26% |  | O=C1CCC(c2c(-c3cccc(Cl)c3Cl)nc3ccccn23)=NN1c1c(Cl)cccc1Cl |  | 59% |  | inhibition [6]: 57%
5 | 0% | 171 nM |  | 355 nM | O=C1CCC(c2c(-c3cccc(C(F)(F)F)c3)nc3ccccn23)=NN1c1ccccc1Cl |  | 72% |  | 
6 | 0% | 42 nM |  | 670 nM | O=C1CCC(c2c(-c3ccc(F)cc3Cl)nc3ccccn23)=NN1c1c(Cl)cccc1Cl | 180 nM |  |  | 
7 | 23% | 14 nM |  | 64 nM | O=c1ccc(-c2c(-c3ccc(F)cc3Cl)nc3ccccn23)nn1-c1c(Cl)cccc1Cl | 161 nM |  |  | 
8 |  | 9 nM | 16% | 28 nM | Cc1ccccc1-n1nc(-c2c(-c3ccc(F)cc3Cl)nc3ccccn23)ccc1=O | 20 nM |  | 100 nM | inhibition in vivo at 3 mg/kg [11]: 42%; Concentration [12]: 810 nM
9 | 22% | 8 nM |  | 63 nM | O=C1CCC(c2c(-c3ccc(F)cc3F)nc3ccccn23)=NN1c1c(Cl)cccc1Cl | 10 nM |  | 205 nM | 
10 | 40% | 49 nM |  | 153 nM | O=c1ccc(-c2c(-c3ccc(F)cc3)nc3ccccn23)nn1-c1c(Cl)cccc1Cl | 70 nM |  |  | inhibition [14]: 60%
11 | 0% | 76 nM |  | 171 nM | O=c1ccc(-c2c(-c3ccc(F)cc3Cl)nc3ccccn23)nn1-c1ccccc1Cl | 161 nM |  |  | 
12 |  | 26 nM | 15% | 140 nM | Cc1ccccc1-n1nc(-c2c(-c3ccc(F)cc3F)nc3ccccn23)ccc1=O | 68 nM |  | 870 nM | 
13 | 0% | 208 nM |  | 2600 nM | O=C1CCC(c2c(-c3ccc(F)cc3Cl)nc3ccccn23)=NN1c1ccccc1Cl | 400 nM |  |  | 
14 |  | 270 nM | 14% | 890 nM | O=c1ccc(-c2c(-c3cccc(Cl)c3Cl)nc3ccccn23)nn1-c1c(Cl)cccc1Cl |  | 65% |  | 
15 |  |  |  |  | O=c1ncn2nc(Sc3ccc(F)cc3F)ccc2c1-c1c(Cl)cccc1Cl |  |  |  | inhibition [15]: 29%; Concentration [16]: 1730 nM
16 |  | 14 nM | 4% | 94 nM | Cc1ccccc1N1N=C(c2c(-c3ccc(F)cc3Cl)nc3ccccn23)CCC1=O | 22 nM |  | 220 nM | 
17 | 15% | 22 nM |  | 44 nM | Cc1ccccc1-n1nc(-c2c(-c3cccc(Cl)c3Cl)nc3ccccn23)ccc1=O | 6 nM |  | 500 nM | 
18 | 4% | 8 nM |  | 78 nM | Cc1ccccc1N1N=C(c2c(-c3ccc(F)cc3F)nc3ccccn23)CCC1=O | 14 nM |  | 440 nM | 
19 |  | 22 nM | 11% | 112 nM | O=c1ccc(-c2c(-c3ccc(F)cc3F)nc3ccccn23)nn1-c1c(Cl)cccc1Cl |  | 89% | 1000 nM | 
